# Laboratory results: ChEMBL document CHEMBL1124929, “Indolo[2,1-a]isoquinolines. Syntheses, steroid hormone receptor binding affinities, and cytostatic activity” (1990)
# What was measured:
# MCF7 [1] = assay: Effect on hormone-dependent MCF-7 human breast cancer cell proliferation at 5x10E-6M; assay type: functional
# Method in brief: (§1)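 Cells were plated at about 2 × 10⁴ per well in six-well dishes. MCF-7 cells were grown in modified improved MEM with 5% NCS, switched to charcoal-treated NCS two weeks before the test, and exposed for 5 days with a re-dose on day 4. MDA-MB 231 cells were grown in McCoy 5a with 10% NCS and exposed for 2 days. Compounds were given 1 day after plating in 0.1% DMSO, with DMSO-matched controls. Read-out was cell number as % T/C, mean of three experiments with six dishes.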
# MDA-MB-231 [2] = assay: Cytostatic effect on hormone-independent MDA-MB 231 human breast cancer cell proliferation at 1x10E-6M; assay type: functional; method in brief: as §1
# MCF7 [3] = assay: Effect on hormone-dependent MCF-7 human breast cancer cell proliferation at 1x10E-6M; assay type: functional; method in brief: as §1
# [4] = biological target: T1, Estrogen receptor (Mus musculus) (UniProt O08537+P19785); assay: Estrogenic activity in uterotrophic assay in immature mice at 250 ug subcutaneous dose; assay type: functional
# Method in brief: (§2)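 Immature female NMRI mice, 20 days old, in groups of 6-10, were dosed sc once daily for three consecutive days. Compounds were given in PEG/0.9% saline 1:1; vehicle controls were included. Animals were killed 24 h after the last dose. Uteri were fixed in Bouin solution and the effect was taken as uterine dry weight (mg)/body weight (g) ×100, given as mean ± SD.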
# [5] = biological target: T2, Androgen receptor (Mus musculus) (UniProt P19091); assay: Inhibition of seminal vesicle weight in intact mice at 10.0 ug
# T2 sequence (whole entry): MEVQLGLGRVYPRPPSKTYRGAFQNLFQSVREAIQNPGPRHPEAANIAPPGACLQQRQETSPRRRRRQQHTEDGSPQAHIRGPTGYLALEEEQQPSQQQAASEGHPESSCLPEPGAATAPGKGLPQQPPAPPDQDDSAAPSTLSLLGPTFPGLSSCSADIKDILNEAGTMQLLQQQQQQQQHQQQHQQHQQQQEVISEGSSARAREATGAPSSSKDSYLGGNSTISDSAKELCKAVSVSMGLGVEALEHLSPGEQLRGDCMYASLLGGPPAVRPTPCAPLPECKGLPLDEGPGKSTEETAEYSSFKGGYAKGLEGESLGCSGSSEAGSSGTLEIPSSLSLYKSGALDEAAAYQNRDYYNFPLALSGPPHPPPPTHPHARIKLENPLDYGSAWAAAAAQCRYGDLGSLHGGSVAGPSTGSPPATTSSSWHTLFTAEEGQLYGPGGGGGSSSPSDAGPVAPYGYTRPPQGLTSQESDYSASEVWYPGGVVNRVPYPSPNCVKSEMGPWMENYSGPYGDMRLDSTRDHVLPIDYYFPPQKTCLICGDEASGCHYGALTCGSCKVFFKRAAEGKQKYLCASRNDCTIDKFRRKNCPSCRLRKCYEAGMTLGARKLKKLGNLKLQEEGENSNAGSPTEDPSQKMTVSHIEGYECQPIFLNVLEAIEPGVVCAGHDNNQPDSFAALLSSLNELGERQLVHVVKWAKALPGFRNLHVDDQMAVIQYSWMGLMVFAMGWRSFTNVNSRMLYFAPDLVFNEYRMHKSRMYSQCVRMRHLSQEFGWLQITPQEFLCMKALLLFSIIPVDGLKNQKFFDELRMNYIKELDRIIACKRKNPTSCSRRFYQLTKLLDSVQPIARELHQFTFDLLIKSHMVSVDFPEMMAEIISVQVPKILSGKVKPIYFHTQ
# [6] = biological target: T2, Androgen receptor (Mus musculus); assay: Relative effect on seminal vesicle weight in adult and castrated mice at 10 ug dose; assay type: functional, tissue-based
# Method in brief: (§3)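 Adult male mice, 23–25 g, six per group, were used intact or castrated via the scrotal route under ether 5 days before the test. Castrates received 0.3 mg testosterone propionate daily. Compounds were injected daily in olive oil for nine days. Seminal vesicles were taken 24 h later, fixed in Bouin solution, dried overnight at 100 °C and weighed. Result is organ mg/body g ×100; % inhibition = [1 − treated/control] × 100.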
# MDA-MB-231 [7] = assay: Effect on [3H]thymidine incorporation into MDA-MB 231 human breast cancer cells at 1x10E-5 M; assay type: functional
# Method in brief: (§4)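 Cells were seeded at ~2 × 10⁴ per well, treated from the next day in 0.1% DMSO, with DMSO controls. MCF-7 cells were held in charcoal-stripped NCS for 2 weeks, treated for 5 days and re-dosed on day 4. MDA-MB 231 cells were grown in McCoy 5a/10% NCS and treated for 2 days. At the end, 1 µCi [³H]thymidine per well was added for 2 h. Result is % T/C, mean of three experiments × six dishes.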
# [8] = biological target: T1, Estrogen receptor (Mus musculus); assay: Estrogenic activity in uterotrophic assay in immature mice at 2 ug subcutaneous dose; assay type: functional; method in brief: as §2
# MDA-MB-231 [9] = assay: Cytostatic effect on hormone-independent MDA-MB 231 human breast cancer cell proliferation at 1x10E-5 M; assay type: functional; method in brief: as §1
# [10] = biological target: Estrogen receptor (Bos taurus) (UniProt Q9XSB5+P49884); assay: Relative binding affinity(RBA) for 50% displacement of [3H]-estradiol from Estrogen receptor compared to 17-beta-estradiol; assay type: protein assay
# Method in brief: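 Receptor source was calf uterine cytosol (105000g supernatant, 3 mg/mL protein in assay). Buffers were Tris/EDTA pH 7.4, with NaN₃ for ER, molybdate/glycerol for AR, and sucrose for PR. Tracers were 1 nM [³H]estradiol, [³H]mibolerone or [³H]Org 2058. Incubation was at 0–4 °C for 16 h (ER) or 2 h (AR, PR), with 4–6 competitor concentrations. Nonspecific binding used 2 µM of the unlabeled hormone. Separation was by dextran-coated charcoal. RBA is the ratio of IC50 values for hormone and compound ×100, mean of two triplicate experiments.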
# [11] = biological target: T1, Estrogen receptor (Mus musculus); assay: Estrogenic activity in uterotrophic assay in immature mice at 50.0 ug subcutaneous dose; assay type: functional; method in brief: as §2
# [12] = biological target: T1, Estrogen receptor (Mus musculus); assay: (§5) Estrogenic activity in uterotrophic assay in immature mice at 10.0 ug subcutaneous dose; assay type: functional; method in brief: as §2
# [13] = biological target: T2, Androgen receptor (Mus musculus); assay: Relative effect on seminal vesicle weight in adult and castrated mice supplemented with 0.3 mg TP at 1000 ug dose; assay type: functional, tissue-based; method in brief: as §3
# MCF7 [14] = assay: Effect on hormone-dependent MCF-7 human breast cancer cell proliferation at 1x10E-7M; assay type: functional; method in brief: as §1
# [15] = biological target: T2, Androgen receptor (Mus musculus); assay: Relative effect on seminal vesicle weight in adult and castrated mice at 100 ug dose; assay type: functional, tissue-based; method in brief: as §3
# [16] = biological target: T2, Androgen receptor (Mus musculus); assay: Inhibition of testosterone-stimulated seminal vesicle growth in castrated mice supplemented with 0.3 mg of TP at 1000.0 ug; assay type: functional; method in brief: as §3
# [17] = biological target: T1, Estrogen receptor (Mus musculus); assay: as §5; assay type: functional; method in brief: as §2; remark: listed apart in the source
# MCF7 [18] = assay: Effect on [3H]thymidine incorporation into MCF-7 human breast cancer cells at 1x10E-6M; assay type: functional; method in brief: as §4
# [19] = biological target: T1, Estrogen receptor (Mus musculus); assay: Estrogenic activity in uterotrophic assay in immature mice at 125 ug subcutaneous dose; assay type: functional; method in brief: as §2
# [20] = biological target: T1, Estrogen receptor (Mus musculus); assay: Inhibition of 0.4 ug estrone-stimulated uterine growth in mice at 50.0 ug subcutaneous dose; p<0.01; assay type: functional
# Method in brief: (§6)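 Immature 20-day-old female NMRI mice received sc injections on three consecutive days. Each injection held 0.4 µg estrone plus the compound in PEG/saline 1:1. […] Significance was tested by Mann-Whitney U test.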
# [21] = biological target: T1, Estrogen receptor (Mus musculus); assay: Inhibition of 0.4 ug estrone-stimulated uterine growth in mice at 2 ug subcutaneous dose; assay type: functional; method in brief: as §6
# [22] = biological target: T1, Estrogen receptor (Mus musculus); assay: Inhibition of 0.4 ug estrone-stimulated uterine growth in mice at 10.0 ug subcutaneous dose; assay type: functional; method in brief: as §6
# T1 sequence (O08537 whole entry, looked up): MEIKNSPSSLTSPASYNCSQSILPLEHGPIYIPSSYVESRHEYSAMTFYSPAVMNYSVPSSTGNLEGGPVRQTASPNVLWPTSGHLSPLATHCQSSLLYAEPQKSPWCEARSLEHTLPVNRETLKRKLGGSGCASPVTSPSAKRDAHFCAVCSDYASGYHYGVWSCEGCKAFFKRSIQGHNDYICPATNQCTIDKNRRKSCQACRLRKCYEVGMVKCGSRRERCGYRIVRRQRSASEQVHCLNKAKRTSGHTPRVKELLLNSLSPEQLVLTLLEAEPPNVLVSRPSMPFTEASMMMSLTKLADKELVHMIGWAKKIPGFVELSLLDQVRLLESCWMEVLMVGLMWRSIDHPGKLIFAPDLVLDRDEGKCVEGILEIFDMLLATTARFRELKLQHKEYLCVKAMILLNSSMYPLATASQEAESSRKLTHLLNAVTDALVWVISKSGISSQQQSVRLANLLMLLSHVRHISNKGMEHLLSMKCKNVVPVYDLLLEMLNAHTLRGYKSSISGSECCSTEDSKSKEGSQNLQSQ
# T1 sequence (P19785 whole entry, looked up): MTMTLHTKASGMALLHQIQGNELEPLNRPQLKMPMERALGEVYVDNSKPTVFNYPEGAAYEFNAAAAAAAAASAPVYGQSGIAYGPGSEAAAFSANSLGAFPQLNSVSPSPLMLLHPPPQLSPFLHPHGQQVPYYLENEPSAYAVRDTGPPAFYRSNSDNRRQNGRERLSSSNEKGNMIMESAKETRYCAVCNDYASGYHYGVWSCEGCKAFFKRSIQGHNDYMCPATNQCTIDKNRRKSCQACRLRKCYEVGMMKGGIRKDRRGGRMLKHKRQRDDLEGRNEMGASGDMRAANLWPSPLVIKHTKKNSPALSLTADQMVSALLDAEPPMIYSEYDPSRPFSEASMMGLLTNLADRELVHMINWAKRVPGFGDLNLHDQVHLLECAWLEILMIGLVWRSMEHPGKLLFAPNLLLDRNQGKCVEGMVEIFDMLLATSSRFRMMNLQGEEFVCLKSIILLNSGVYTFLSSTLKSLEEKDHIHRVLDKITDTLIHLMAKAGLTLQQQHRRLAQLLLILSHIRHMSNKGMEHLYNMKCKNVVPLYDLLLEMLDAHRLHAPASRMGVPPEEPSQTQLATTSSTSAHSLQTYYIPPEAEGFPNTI
compound,measurement,setting,value
CCC1Cc2cc(OC(C)=O)ccc2-c2cc3cc(OC(C)=O)ccc3n21 (configuration not stated),T/C,MCF7 [1],10%
same,T/C,MDA-MB-231 [2],74%
same,T/C,MCF7 [3],45%
same,Effect,[4],53.4
same,inhibition,[5],22%
same,Relative seminal vesicle weight,[6],132
same,T/C,MDA-MB-231 [7],4%
same,Effect,[8],52.3
same,T/C,MDA-MB-231 [9],4%
same,RBA,[10],17
same,Effect,[11],35.8
same,Effect,[12],51
same,Relative seminal vesicle weight,[13],187
same,T/C,MCF7 [14],80%
same,Relative seminal vesicle weight,[15],54.5
same,inhibition,[16],17%
same,Effect,[17],25.5
same,T/C,MCF7 [18],25%
same,Effect,[19],39.5
same,inhibition,[20],25.9%
same,inhibition,[21],7.2%
same,inhibition,[22],12.2%
